ChEMBL document CHEMBL4373647, “Design, synthesis, and antimicrobial evaluation of 1,4-dihydroindeno[1,2-c]pyrazole tethered carbohydrazide hybrids: exploring their in silico ADMET, ergosterol inhibition and ROS inducing potential” (Medchemcomm, 2019)
≈ marks a conversion by molar mass, not a printed value. Calls of active or inactive are those of the source. No cut-off for these calls is given here.

Columns and labels:
Nakaseomyces glabratus [1] = test: Fungicidal activity against Candida glabrata MTCC 3019 assessed as fungal killing incubated for 24 hrs; type: functional; settings: MTCC 3019, 24 h
Method in brief: (§1)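 Compound at 125–0.97 µg/mL in Mueller Hinton broth in microcentrifuge tubes, each Candida strain added, held 24 h at 37 °C. 10 µL of the treated suspension plated on Mueller Hinton agar and incubated a further 24 h at 37 °C. MFC is the lowest concentration that kills the strain. Duplicates, means reported.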

Pseudomonas aeruginosa = test: Antibacterial activity against Pseudomonas aeruginosa MTCC 2453 assessed as inhibition of bacterial growth incubated for 24 hrs by agar well diffusion method; type: functional
Method in brief: (§2)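 Strains from MTCC; inoculum at 0.5 McFarland spread on Mueller-Hinton agar; 6 mm wells loaded with compound over 125–0.97 µg/mL; ciprofloxacin positive control (same range), DMSO negative control. Plates held 24 h at 37 °C; MIC taken as lowest concentration giving a clear inhibition zone. Triplicate runs, mean MIC reported.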

Candida albicans [2] = test: Fungicidal activity against Candida albicans MTCC 1637 assessed as fungal killing incubated for 24 hrs; type: functional; settings: MTCC 1637, 24 h; method in brief: as §1
Pichia kudriavzevii [3] = test: Ratio of MFC to MIC against Candida krusei MTCC 3020; type: functional
Method in brief: (§3)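 MIC by agar well diffusion: Candida lawns on Mueller-Hinton agar, wells loaded with compound in 10% DMSO (125–0.97 µg/mL), 24 h at 37 °C, lowest concentration giving an inhibition zone. MFC: compound in Mueller-Hinton broth (125–0.97 µg/mL) with yeast, 24 h at 37 °C, 10 µL plated on agar, lowest killing concentration after 24 h. Ratio is MFC/MIC.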

Staphylococcus aureus [4] = test: Antibacterial activity against Staphylococcus aureus MTCC 96 assessed as inhibition of bacterial growth incubated for 24 hrs by agar well diffusion method; type: functional; method in brief: as §2
Pichia kudriavzevii [5] = test: Fungicidal activity against Candida krusei MTCC 3020 assessed as fungal killing incubated for 24 hrs; type: functional; settings: MTCC 3020, 24 h; method in brief: as §1
Candida albicans [6] = test: Ratio of MFC to MIC against Candida albicans MTCC 183; type: functional
Candida albicans [7] = test: Fungicidal activity against Candida albicans MTCC 4748 assessed as fungal killing incubated for 24 hrs; type: functional; settings: MTCC 4748, 24 h; method in brief: as §1
Escherichia coli = test: Antibacterial activity against Escherichia coli MTCC 739 assessed as inhibition of bacterial growth incubated for 24 hrs by agar well diffusion method; type: functional; method in brief: as §2
Candida albicans [8] = test: Fungicidal activity against Candida albicans MTCC 7315 assessed as fungal killing incubated for 24 hrs; type: functional; settings: MTCC 7315, 24 h; method in brief: as §1
Pichia sporocuriosa [9] = test: Fungicidal activity against Issatchenkia hanoiensis MTCC 4755 assessed as fungal killing incubated for 24 hrs; type: functional; settings: MTCC 4755, 24 h; method in brief: as §1
Candida albicans [10] = test: Antifungal activity against Candida albicans MTCC 4748 assessed as inhibition of fungal growth incubated for 24 hrs by agar well diffusion method; type: functional; settings: MTCC 4748, 24 h
Method in brief: (§4)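 Candida strains from MTCC, pre-cultured and spread on Mueller Hinton agar. Wells received compound dissolved in 10% DMSO, 125–0.97 µg/mL; miconazole standard over the same range, DMSO negative control. After 24 h at 37 °C, MIC was read as the lowest concentration giving an inhibition zone. Duplicate experiments, means given.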

Staphylococcus aureus [11] = test: Antibacterial activity against Staphylococcus aureus MLS-16 MTCC 2940 assessed as inhibition of bacterial growth incubated for 24 hrs by agar well diffusion method; type: functional; method in brief: as §2
Pichia kudriavzevii [12] = test: Antifungal activity against Candida krusei MTCC 3020 assessed as inhibition of fungal growth incubated for 24 hrs by agar well diffusion method; type: functional; settings: MTCC 3020, 24 h; method in brief: as §4
Micrococcus luteus = test: Antibacterial activity against Micrococcus luteus MTCC 2470 assessed as inhibition of bacterial growth incubated for 24 hrs by agar well diffusion method; type: functional; method in brief: as §2
Candida albicans [13] = test: Fungicidal activity against Candida albicans MTCC 183 assessed as fungal killing incubated for 24 hrs; type: functional; settings: MTCC 183, 24 h; method in brief: as §1
MRC5 = test: Cytotoxicity against human MRC5 cells incubated for 48 hrs by MTT assay; type: cell-based; settings: MRC5, 48 h
Method in brief: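 Normal human lung MRC5 cells grown 24 h in 96-well plates, then exposed to a range of compound concentrations for 48 h. MTT (250 µg/mL) added for 2 h, medium replaced by DMSO, absorbance read at 570 nm. Miconazole positive control, DMSO negative control. Triplicates, mean ± S.D.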

Pichia sporocuriosa [14] = test: Antifungal activity against Issatchenkia hanoiensis MTCC 4755 assessed as inhibition of fungal growth incubated for 24 hrs by agar well diffusion method; type: functional; settings: MTCC 4755, 24 h; method in brief: as §4
Candida albicans [15] = test: Antifungal activity against Candida albicans MTCC 227 assessed as inhibition of fungal growth incubated for 24 hrs by agar well diffusion method; type: functional; settings: MTCC 227, 24 h; method in brief: as §4
Nakaseomyces glabratus [16] = test: Ratio of MFC to MIC against Candida glabrata MTCC 3019; type: functional; method in brief: as §3
Candida parapsilosis [17] = test: Ratio of MFC to MIC against Candida parapsilosis MTCC 1744; type: functional; method in brief: as §3
Candida albicans [18] = test: Ratio of MFC to MIC against Candida albicans MTCC 7315; type: functional; method in brief: as §3
Candida albicans [19] = test: Induction of ROS generation in Candida albicans MTCC 3017 assessed as accumulation of intracellular ROS level by measuring fluorescence intensity at 5 to 25 ug/ml after 24 hrs by DCFH-DA probe based fluorimetric assay; type: functional, organism-based
Method in brief: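 C. albicans MTCC 3017 biofilms grown 24 h at 37 °C in 96-well plates, then treated 24 h with compound at 0, 5, 10, 15, 20, 25 µg/mL; untreated cells served as control. Cells then loaded with 10 µM DCFH-DA for 24 h in the dark, and fluorescence read at 485 nm excitation and 535 nm emission. Triplicates.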

Candida albicans [20] = test: Fungicidal activity against Candida albicans MTCC 227 assessed as fungal killing incubated for 24 hrs; type: functional; settings: MTCC 227, 24 h; method in brief: as §1
Nakaseomyces glabratus [21] = test: Antifungal activity against Candida glabrata MTCC 3019 assessed as inhibition of fungal growth incubated for 24 hrs by agar well diffusion method; type: functional; settings: MTCC 3019, 24 h; method in brief: as §4
Candida albicans [22] = test: Antifungal activity against Candida albicans MTCC 7315 assessed as inhibition of fungal growth incubated for 24 hrs by agar well diffusion method; type: functional; settings: MTCC 7315, 24 h; method in brief: as §4
Candida albicans [23] = test: Antifungal activity against Candida albicans MTCC 1637 assessed as inhibition of fungal growth incubated for 24 hrs by agar well diffusion method; type: functional; settings: MTCC 1637, 24 h; method in brief: as §4
Candida albicans [24] = test: Antifungal activity against Candida albicans MTCC 183 assessed as inhibition of fungal growth incubated for 24 hrs by agar well diffusion method; type: functional; settings: MTCC 183, 24 h; method in brief: as §4
Candida albicans [25] = test: Fungicidal activity against Candida albicans MTCC 3018 assessed as fungal killing incubated for 24 hrs; type: functional; settings: MTCC 3018, 24 h; method in brief: as §1
Raoultella planticola = test: Antibacterial activity against Klebsiella planticola MTCC 530 assessed as inhibition of bacterial growth incubated for 24 hrs by agar well diffusion method; type: functional; method in brief: as §2
Candida albicans [26] = test: Ratio of MFC to MIC against Candida albicans MTCC 4748; type: functional; method in brief: as §3
Candida parapsilosis [27] = test: Fungicidal activity against Candida parapsilosis MTCC 1744 assessed as fungal killing incubated for 24 hrs; type: functional; settings: Lodderomyces parapsilosis, MTCC 1744, 24 h; method in brief: as §1
Candida albicans [28] = test: Ratio of MFC to MIC against Candida albicans MTCC 1637; type: functional
Pichia sporocuriosa [29] = test: Ratio of MFC to MIC against Issatchenkia hanoiensis MTCC 4755; type: functional; method in brief: as §3
Candida albicans [30] = test: Ratio of MFC to MIC against Candida albicans MTCC 227; type: functional; method in brief: as §3
Candida parapsilosis [31] = test: Antifungal activity against Candida parapsilosis MTCC 1744 assessed as inhibition of fungal growth incubated for 24 hrs by agar well diffusion method; type: functional; settings: Lodderomyces parapsilosis, MTCC 1744, 24 h; method in brief: as §4
Candida albicans [32] = test: Antifungal activity against Candida albicans MTCC 3018 assessed as inhibition of fungal growth incubated for 24 hrs by agar well diffusion method; type: functional; settings: MTCC 3018, 24 h; method in brief: as §4
Bacillus subtilis = test: Antibacterial activity against Bacillus subtilis MTCC 121 assessed as inhibition of bacterial growth incubated for 24 hrs by agar well diffusion method; type: functional; method in brief: as §2
Candida albicans [33] = test: Ratio of MFC to MIC against Candida albicans MTCC 3018; type: functional; method in brief: as §3
[34] = molecular target: Lanosterol 14-alpha demethylase (Candida albicans (strain SC5314 / ATCC MYA-2876) (Yeast), UniProt P10613); test: Inhibition of CYP51 in Candida albicans MTCC 3017 assessed as reduction in ergosterol level incubated for 20 hrs by UV-visible spectrophotometry analysis
Sequence of Lanosterol 14-alpha demethylase (P10613 whole entry): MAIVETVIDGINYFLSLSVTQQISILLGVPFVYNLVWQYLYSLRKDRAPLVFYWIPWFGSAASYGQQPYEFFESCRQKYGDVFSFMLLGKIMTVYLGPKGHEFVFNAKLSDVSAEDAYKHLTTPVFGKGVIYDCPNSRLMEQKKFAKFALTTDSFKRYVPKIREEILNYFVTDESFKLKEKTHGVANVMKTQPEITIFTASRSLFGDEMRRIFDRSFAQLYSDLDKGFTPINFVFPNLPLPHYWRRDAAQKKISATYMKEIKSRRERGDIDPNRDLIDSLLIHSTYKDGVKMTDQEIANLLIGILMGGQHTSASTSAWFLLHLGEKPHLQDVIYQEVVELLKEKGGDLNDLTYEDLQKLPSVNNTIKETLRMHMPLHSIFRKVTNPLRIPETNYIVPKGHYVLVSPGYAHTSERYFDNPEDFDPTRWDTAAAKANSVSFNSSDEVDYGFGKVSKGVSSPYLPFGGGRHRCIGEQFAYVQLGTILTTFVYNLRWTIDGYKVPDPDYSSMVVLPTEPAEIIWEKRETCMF
Method in brief: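 Modified Breivik–Owades sterol method: Mueller Hinton broth with compound at 0, 2, 4, 8, 16 µg/mL, inoculated with single Candida colonies, shaken at 200 rpm for 20 h at 30 °C. Pellets washed and weighed, saponified in 25% alcoholic KOH for 70 min at 90 °C, sterols extracted into n-heptane, diluted 1:5 in ethanol and scanned at 230–310 nm. Triplicates.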

Candida albicans [35] = test: Antifungal activity against Candida albicans MTCC 3017 assessed as inhibition of fungal growth incubated for 24 hrs by agar well diffusion method; type: functional; settings: MTCC 3017, 24 h; method in brief: as §4

For Clc1ccc(COC(Cn2ccnc2)c2ccc(Cl)cc2Cl)c(Cl)c1 (stereo unspecified) [MICONAZOLE], the MFC (Nakaseomyces glabratus [1]) was 7.8 µg/mL (≈ 18.7 µM), the MIC (Pseudomonas aeruginosa) was “inactive” and the MFC (Candida albicans [2]) was 7.8 µg/mL (≈ 18.7 µM). For the same molecule, the Ratio (Pichia kudriavzevii [3]) was 2, the MIC (Staphylococcus aureus [4]) was “inactive” and the MFC (Pichia kudriavzevii [5]) was 7.8 µg/mL (≈ 18.7 µM). For the same molecule, the Ratio (Candida albicans [6]) was 2, the MFC (Candida albicans [7]) was 7.8 µg/mL (≈ 18.7 µM) and the MIC (Escherichia coli) was “inactive”. For the same molecule, the MFC (Candida albicans [8]) was 7.8 µg/mL (≈ 18.7 µM), the MFC (Pichia sporocuriosa [9]) was 7.8 µg/mL (≈ 18.7 µM) and the MIC (Candida albicans [10]) was 3.9 µg/mL (≈ 9.37 µM). For the same molecule, the MIC (Staphylococcus aureus [11]) was “inactive”, the MIC (Pichia kudriavzevii [12]) was 3.9 µg/mL (≈ 9.37 µM) and the MIC (Micrococcus luteus) was “inactive”. It also gave an MFC (Candida albicans [13]) of 7.8 µg/mL (≈ 18.7 µM), an IC50 (MRC5) of 61.7 µg/mL (≈ 148 µM) and an MIC (Pichia sporocuriosa [14]) of 3.9 µg/mL (≈ 9.37 µM). It also gave an MIC (Candida albicans [15]) of 3.9 µg/mL (≈ 9.37 µM), a Ratio (Nakaseomyces glabratus [16]) of 2 and a Ratio (Candida parapsilosis [17]) of 2. The Ratio (Candida albicans [18]) was 2, the Activity (Candida albicans [19]) was “Active” and the MFC (Candida albicans [20]) was 7.8 µg/mL (≈ 18.7 µM). The MIC (Nakaseomyces glabratus [21]) was 3.9 µg/mL (≈ 9.37 µM), the MIC (Candida albicans [22]) was 3.9 µg/mL (≈ 9.37 µM) and the MIC (Candida albicans [23]) was 3.9 µg/mL (≈ 9.37 µM). For the same molecule, the MIC (Candida albicans [24]) was 3.9 µg/mL (≈ 9.37 µM), the MFC (Candida albicans [25]) was 7.8 µg/mL (≈ 18.7 µM) and the MIC (Raoultella planticola) was “inactive”. It also gave a Ratio (Candida albicans [26]) of 2, an MFC (Candida parapsilosis [27]) of 7.8 µg/mL (≈ 18.7 µM) and a Ratio (Candida albicans [28]) of 2. For the same molecule, the Ratio (Pichia sporocuriosa [29]) was 2, the Ratio (Candida albicans [30]) was 2 and the MIC (Candida parapsilosis [31]) was 3.9 µg/mL (≈ 9.37 µM). The MIC (Candida albicans [32]) was 3.9 µg/mL (≈ 9.37 µM), the MIC (Bacillus subtilis) was “inactive” and the Ratio (Candida albicans [33]) was 2. For the same molecule, the “inhibition (INH)” value [34] was “Dose-dependent effect” and the MIC (Candida albicans [35]) was 3.9 µg/mL (≈ 9.37 µM).
